Legend:
Type in all cases: functional
Conditions in all cases: route oral
Mus musculus [1] = experiment: Compound was tested for the inhibition of proteinuria in the graft-versus-host disease (GVHD) in mice at 100 mg/kg p.o.; 8/10 mice died
Mus musculus [2] = experiment: Antinephritic activity on chronic graft-versus-host disease (GVHD) in mice at 10 mg/kg p.o.
Outline: (§1)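 Chronic GVHD induced in 6-week-old female ([…] x DBA/2)F1 mice by two injections of DBA/2 spleen cells (5 x 10^7 cells each), given 5 days apart. Oral dosing once daily for 8 weeks, starting 3 days after the second injection. Urinary albumin measured after the last dose by single radial immunodiffusion with rabbit anti-mouse serum albumin antiserum. Ten mice per group. Value reported as % inhibition of proteinuria.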

Mus musculus [3] = experiment: Inhibition of proteinuria in the graft-versus-host disease mice following 100 mg/kg p.o. administration.; outline: as §1
Mus musculus [4] = experiment: Antinephritic activity on chronic graft-versus-host disease (GVHD) in mice at 32 mg/kg p.o.; outline: as §1
Mus musculus [5] = experiment: Compound was tested for the inhibition of proteinuria in the graft-versus-host disease (GVHD) in mice at 100 mg/kg p.o.; 9/10 mice died

Row | SMILES | inhibition in vivo at 100 mg/kg (Mus musculus [3]) [%] | further results
1 | Nc1ncc([S+]([O-])c2ccncc2)s1 (stereo not given) | – | inhibition in vivo at 100 mg/kg (Mus musculus [1]): 100%
2 | Nc1ccc(S(=O)(=O)c2ccc(N)cc2)cc1 [DAPSONE] | 95 | inhibition in vivo at 10 mg/kg (Mus musculus [2]): < 50%; inhibition in vivo at 32 mg/kg (Mus musculus [4]): < 50%
3 | Nc1ccc([S+]([O-])c2cnc(N)s2)cc1 (stereo not given) | 79 | –
4 | Nc1ccc(NC(=O)c2ccc(N)cc2)cc1 | < 50 | –
5 | Nc1ccc(C(=O)c2cccc(N)c2)cc1 | < 50 | –
6 | Nc1ccc(C(=O)c2ccncc2)cc1 | 89 | –
7 | Cn1ccnc1[S+]([O-])c1ccc(N)cc1 (stereo not given) | < 50 | –
8 | Nc1ccc([S+]([O-])c2ccncc2)cc1 (stereo not given) | – | inhibition in vivo at 100 mg/kg (Mus musculus [5]): < 50%
9 | CS(=O)(=O)Nc1ccc(C(=O)c2ccc(N)cc2)cc1 | < 50 | –
10 | Nc1ncc(S(=O)(=O)c2ccccn2)s1 | 92 | inhibition in vivo at 10 mg/kg (Mus musculus [2]): 63%; inhibition in vivo at 32 mg/kg (Mus musculus [4]): 29%
11 | NC(=O)Nc1ccc(C(=O)c2ccc(N)cc2)cc1 | < 50 | –
12 | Nc1ccc(Sc2ccc(N)cc2)cc1 [4,4'-THIODIANILINE] | 70 | –
13 | Nc1ccc([S+]([O-])c2ccc(N)cc2)cc1 | 95 | –
14 | Nc1ccc(Oc2ccc(N)cc2)cc1 | 93 | –
15 | Nc1ccc(NS(=O)(=O)c2ccc(N)cc2)cc1 | 54 | –
16 | Nc1ccc([S+]([O-])c2ncccn2)cc1 (stereo not given) | 99 | –
17 | Nc1ncc([S+]([O-])c2ccccn2)s1 (stereo not given) | 98 | –
18 | Cc1cc(C(=O)c2ccc(N)cc2)ccc1N | 100 | –
19 | Nc1ncc(Sc2ccccn2)s1 | 90 | –
20 | Cc1cc(C(=O)c2ccc(N)cc2)cc(C)c1N | 99 | –
21 | Nc1ccc(C(=O)c2ccc(N)cc2)cc1 | 95 | –
